The list is not random: actives were taken first. Their share in the collection is about 4.1%.
KCC2 mod = KCC2 (human) Cl- transport modulation. 2.2% of 190,000 active. B-score of Tl+ flux slope (higher = more flux/activation; lower = inhibition) at 10 µM. KCC2 cells, thallium flux FluoZin-2 fluorescence. Q9H2X9;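 active = thallium flux slope and its plate-corrected score both differing from the plate sample mean at a set confidence after two filtering rounds, in either direction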;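 note: slope of fluorescence scaled to starting intensity during 10 to 20 s after thallium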
hERG rescue = hERG (human) protection from proarrhythmic block | CHO-hERG, FluxOR thallium flux, dofetilide IC70 present | Q12809 | 0.51% of 310,000 active | activation (rescue from dofetilide block), less the hit threshold, % at 10 µM;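 active = activation above the mean of controls blocked by dofetilide plus 5 SD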;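 note: thallium influx through hERG after potassium depolarization seen as dye fluorescence rise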
KCNQ1 act = potentiators or activators of human KCNQ1 potassium channel | P51787 | AID 2648 | 0.35% of 310,000 active | CHO-K1 KCNQ1, thallium flux FluxOR fluorescence; hits give high values | B-score at 10 µM;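 active = fluorescence ratio B-score, a plate-corrected score, at least three library SD, with initial intensity B-score within 5 SD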
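Schedule – 37 °C overnight plating, 90-min dark dye load, 20-min compound pretreatment · System – stable KCNQ1 CHO-K1 line · Probe or stimulus – thallium- and potassium-containing depolarizing buffer · Measured by – kinetic FluxOR fluorescence, 10 s baseline plus 110 s post-stimulus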
KCNK9 block = human KCNK9 channel inhibition; B-score at 10 µM; Q9NPC2; 1.2% of 310,000 active; AID 488922; HEK293 KCNK9, FluxOR thallium flux fluorescence; hits give low values;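 active = ratio B-score over 3 SD below the library mean, with starting fluorescence within 5 SD of its mean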;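 note: negative B-score means less thallium flux so channel inhibition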
KCNQ1 block = human KCNQ1 channel inhibition; P51787; CHO-K1 KCNQ1, FluxOR thallium flux fluorescence; hits give high values; B-score at 10 µM; 1.3% of 310,000 active; AID 2642;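 active = compounds whose thallium flux B-score, printed positive for inhibition, exceeds three library SD while starting fluorescence stays within three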;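 note: channel opened by potassium depolarization with thallium stimulus after 20 min compound exposure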
KCNK3 block = human KCNK3 channel inhibition, primary screen; B-score at 10 µM; CHO-KCNK3 thallium flux, FluxOR fluorescence; hits give low values; O14649; 0.84% of 340,000 active;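 active = B-score under library mean minus 4 SD, starting fluorescence ratio at most library mean plus 5 SD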;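 note: more negative B-score means stronger inhibition of thallium flux through KCNK3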
Numbers without * were called inactive; i = inactive; / = no result shown.

SMILES	KCC2 mod	hERG rescue	KCNQ1 act	KCNK9 block	KCNQ1 block	KCNK3 block
O=c1c2ccccc2c(C=NCCc2ccccc2)c(O)n1Cc1ccccc1	/	-14.3	i	i	6*	i
Cc1nn(-c2ccccn2)c2c1C(c1c(F)cccc1Cl)C1=C(N2)c2ccccc2C1=O (centres undefined)	-1.73	-10.3	i	-6.93*	i	/
CCN(C(=O)COC(=O)c1ccccc1Cc1ccccc1)c1c(N)n(Cc2ccccc2)c(=O)[nH]c1=O	/	/	/	/	/	i
CN1C(=O)[C@H]2[C@@H](/C=C/c3ccccc3)N3C(=O)CN(Cc4ccc(-c5ccccc5)cc4)C(=O)[C@@]3(Cc3ccccc3)[C@H]2C1=O	/	-3.7	i	i	i	i
COc1ccc(-c2csc(Nc3ncccc3C)n2)cc1OC	-0.306	-3.3	i	i	i	i
COc1ccc(C(=O)COC(=O)Cc2n[nH]c(=O)c3ccccc23)c(OC)c1	/	-7.1	i	i	i	i
CCOc1ccc(-n2c(-c3ccccc3)c[n+]3c2CCCCC3)cc1	0.769	-17.1	i	i	8*	i
O=c1oc2ccccc2c(N2CCCC2)c1CN1CCCC1	0.574	-1.0	i	i	i	i
CCC1(C)Cc2c(sc3nc(SC)[nH]c(=S)c23)CO1 (centres undefined)	/	49.4*	74*	i	i	/
O=C(Cn1c(C(=O)OCCO)cc2ccccc21)c1ccccc1	/	-11.8	i	i	i	i
CCC1=NN(C(=O)C(=O)Nc2ccc(Br)cc2)C(O)(C(F)(F)F)C1 (centres undefined)	-2.21	-3.3	i	i	6*	i
COc1ccc(C(C(=O)NC2CCCCC2)N(Cc2ccco2)C(=O)c2snc(C(N)=O)c2N)cc1 (centres undefined)	/	-12.1	i	i	9*	i
CC(C)c1cccc(C(C)C)c1NC(=O)COC(=O)[C@H](C)NC(N)=O	/	11.0*	i	i	i	i
Cc1ccc(S(=O)(=O)N2[C@@H](c3ccccc3F)C(C(=O)O)=CC[C@H]2c2ccc(Cl)c(Cl)c2)cc1	/	/	/	/	/	i
COc1cccc(OCC(=O)NNC(=O)C(=O)Nc2ccc(OC)cc2OC)c1	/	22.8*	11*	i	i	i
O=C1NC(=O)/C(=C/c2ccc(-c3cccc([N+](=O)[O-])c3)o2)S1	/	-6.1	i	i	12*	i
Nc1ccc(S(=O)(=O)Nc2nccs2)cc1N=Nc1ccccc1[N+](=O)[O-]	/	/	/	/	/	i
CS(=O)(=O)c1nsc2nc(=O)c(/C=C3\C=Nc4ccccc43)c(N)n12	-1.19	31.7*	i	i	i	i
CCNc1ccc2noc3c2c1C(=O)c1ccccc1-3	-1.33	-30.0	i	i	6*	i
COc1cc2c(cc1OC)C(COc1cccc(C(F)(F)F)c1)NCC2 (centres undefined)	/	-10.1	i	i	i	i
N#Cc1ccc(C(=O)OCC(=O)Nc2cccnc2Cl)cc1	/	/	/	/	/	i
COc1ccc(-c2nn(-c3ccccc3)cc2C(=O)NC(=S)NNC(=O)c2ccncc2)cc1	2.84	16.7*	i	i	i	i
CCOC(=O)c1ccc(NC(=S)NCCc2ccccc2)cc1	/	-13.7	i	i	i	i
O=[N+]([O-])/C=C/c1cc2ccccc2[nH]1	-1.16	-9.4	i	i	6*	i
COc1cccc(OCCNc2cc(N3CCCCC3)ccc2[N+](=O)[O-])c1	/	-12.6	i	-7.93*	i	i
SMILES	KCC2 mod	hERG rescue	KCNQ1 act	KCNK9 block	KCNQ1 block	KCNK3 block
CC(=O)Nc1ccc(NC(=O)CN2CCN(c3ccccn3)CC2)cc1	/	0.2	i	i	i	i
CC1(N2CCCCC2)CC2(O)C(=[N+]1[O-])CCC/C2=N\O (centres undefined)	-0.547	-6.1	8*	i	i	i
CN(C(=O)c1ccc(C(=O)N(C)C2CCCCC2)cc1)C1CCCCC1	-0.707	/	/	/	/	/
CN(C(=O)COC(=O)C1COc2ccccc2O1)C1(C#N)CCCCC1 (centres undefined)	/	/	/	/	/	i
O=C(N/N=C1\CCCc2ccccc21)c1ccc([N+](=O)[O-])cc1	3.1*	-8.2	i	i	i	i
CCOC(=O)c1c(CSc2ccccc2)n(C)c2cc(Br)c(OC)c(O)c12	/	0.0	i	i	6*	i
CCCc1nc2c(s1)CCc1onc(-c3ccc(Cl)cc3)c1-2	/	-6.4	i	-7.15*	i	i
Cc1ccc(NC(=O)OCCN2CCN(Cc3ccccc3)CCC2=O)cc1	-1.79	-9.4	i	i	i	i
CCC(=O)N1c2ccc(S(=O)(=O)N3CCN(c4ccccc4Cl)CC3)cc2CC1C (centres undefined)	/	-10.6	i	i	i	i
CC1=C(C(=O)N2CCOCC2)C(c2cc(C)ccc2C)NC(=S)N1 (centres undefined)	-0.129	-13.9	i	i	i	i
COc1ccc2nc(C)cc(N/N=C/c3ccccc3)c2c1	/	/	/	/	/	-9.38*
CS(=O)(=O)N(CC(=O)Nc1cccc([N+](=O)[O-])c1)c1cccc(F)c1	0.367	-7.6	i	i	i	i
O=C(c1ccc2c(c1)OCO2)C1CCCN(Cc2ccc(OC(F)F)cc2)C1 (centres undefined)	/	-13.2	i	i	i	i
O=C(COc1cc(F)ccc1[N+](=O)[O-])N1N=C(c2cccs2)CC1c1ccco1 (centres undefined)	/	/	/	/	/	i
O=C(NN=C1CCCC1)c1[nH]c2ccc(Cl)cc2c1-c1ccccc1	-0.1	-10.3	i	i	6*	i
O=C(Nc1ccnn1C1CCN(Cc2cccc(OCCO)c2)CC1)C1CCOC1 (centres undefined)	/	-8.9	i	i	i	i
Cn1c(=O)c2c(ncn2CC(=O)Nc2nnc(Cc3ccccc3)s2)n(C)c1=O	-0.757	-1.9	i	i	i	i
CCOC(=O)CC[C@H](NC(=O)Cn1cnc2c(NCc3ccccc3)ncnc21)C(=O)OCC	/	/	/	/	/	i
CCCCN(C)C(=O)CCCCn1c(=O)[nH]c2cc(OCC)c(OCC)cc2c1=O	-1.42	47.8*	i	i	i	i
COc1ccc(-c2cnnc(N/N=C/c3ccc(-c4ccc([N+](=O)[O-])cc4)o3)n2)cc1	-0.578	/	/	/	/	i
Cc1cc2cccc(C)c2nc1SCC(=O)NCC1CCCO1 (centres undefined)	-1.27	-3.6	i	i	i	i
O=C(NCc1ccccc1)c1onc(CSc2ccc(Cl)cc2)c1C(=O)NCc1ccccc1	-1.35	-1.1	i	i	i	i
C[C@H](NC(=O)c1ccc(C(C)(C)C)cc1)C(=O)N1CCOCC1	/	/	/	/	/	i
Cc1cc(C(=O)CSc2ncnc3ccccc23)c(C)n1C1CC1	/	/	/	/	/	i
CC(C)(C)c1ccc(OCc2nc(-c3ccccn3)no2)c(Br)c1	0.875	-7.5	i	-6.83*	i	i
